pIC50: −log10 of the molar value. Values after ≈ are worked out from the molar mass of the structure shown.
How the values were obtained:
Escherichia coli = experiment: Antimicrobial activity against Escherichia coli DSM 1103 after 22 hrs by resazurin dye based spectrophotometry; assay type: functional; settings: DSM 1103, 22 h
How it was run: (§1)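 2-fold broth microdilution in Mueller–Hinton medium; peptide stocks 1024 μg/mL in 50% ethanol. Exponential-phase cultures diluted to OD550 0.2, then 1:100 (B. subtilis) or 1:1000 (E. coli), giving 5 × 10^5 CFU/mL per well. Incubated 22 h, 37 °C, static; then resazurin (0.2 mg/mL solution) added for 2 h at 37 °C, read visually and spectrophotometrically. Tested in both photoforms.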

[1] = Selective ratio of HC50 for human RBC to IC50 for human HeLa cells; assay type: toxicity; settings: human red blood cells versus HeLa cells
How it was run: (§2)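 Ratio of HC50 (RBC) to HeLa IC50 or to MIC against B. subtilis or E. coli; values measured in mg/mL and recalculated to μM, 2-fold dilution without curve fitting, accuracy within a factor of 2.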

HeLa = experiment: Cytotoxicity against human HeLa cells assessed as reduction in cell viability after 24 hrs by MTT assay; assay type: functional, cell-based
How it was run: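 HeLa cells seeded at about 5 × 10^4 cells/mL in DMEM with 10% FBS, 2 mM glutamine, gentamicin; 24 h adaptation (37 °C, 5% CO2), then 24 h peptide exposure. MTT 4 h, formazan in DMSO read at 570 nm. 2-fold series 256–0.5 (open) or 512–1 μg/mL (closed), four repetitions; IC50 extrapolated from killing curves. Closed form handled in dim light.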

[2] = Hemolytic activity against human RBC assessed as hemolysis after 30 mins by colorimetric method; assay type: ADME, cell-based, Erythrocyte; settings: human red blood cells (erythrocytes)
How it was run: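 Human erythrocytes washed twice in isotonic 172 mM Tris-HCl, pH 7.6; peptides dissolved in DMSO, diluted in buffer, two independent 10-step 2-fold series from 256 or 192 μg/mL. HC50 extrapolated as 50% hemolysis concentration.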

[3] = Therapeutic index, ratio of HC50 for human RBC to MIC for Bacillus subtilis DSM 347; assay type: toxicity; settings: human red blood cells versus Bacillus subtilis DSM 347; how it was run: as §2
Bacillus subtilis = experiment: Antimicrobial activity against Bacillus subtilis DSM 347 after 22 hrs by resazurin dye based spectrophotometry; assay type: functional; settings: DSM 347, 22 h; how it was run: as §1
[4] = Therapeutic index, ratio of HC50 for human RBC to MIC for Escherichia coli DSM 1103; assay type: toxicity; settings: human red blood cells versus Escherichia coli DSM 1103; how it was run: as §2

| SMILES | MIC (Escherichia coli) [µM] | selectivity ratio [1] | pIC50 (HeLa) | HC50 at 0.5 h [2] [µM] | selectivity ratio [3] | MIC (Bacillus subtilis) [µM] | selectivity ratio [4] |
| --- | --- | --- | --- | --- | --- | --- | --- |
| CC(C)[C@@H]1NC(=O)[C@H](CCCN)NC(=O)[C@H]([C@H](O)C(C)C)NC(=O)C2=CC3=C4CCCC4=C4C=C(S[C@]4(C)[C@@]3(C)S2)C(=O)[C@H]2CCCN2C(=O)[C@H](C(C)C)NC(=O)[C@H](CCCN)NC(=O)[C@H](C(C)C)NC(=O)[C@@H]2CCCN2C(=O)[C@@H](Cc2ccccc2)NC1=O | 200 (≈ 257 µg/mL) | 1.2 | 3.52 | 351 | 27 | 13 (≈ 16.7 µg/mL) | 1.8 |
| CC(C)[C@@H]1NC(=O)[C@H](CCCN)NC(=O)[C@H]([C@H](O)C(C)C)NC(=O)C2=CC3=C4CCCC4=C4C=C(S[C@]4(C)[C@@]3(C)S2)C(=O)[C@H]2CCCN2C(=O)[C@H](C(C)C)NC(=O)[C@H](CCCN)NC(=O)[C@H]([C@H](O)C(C)C)NC(=O)[C@@H]2CCCN2C(=O)[C@@H](Cc2ccccc2)NC1=O | 195 (≈ 256 µg/mL) | 0.5 | 3.53 | 160 | 13.3 | 12 (≈ 15.8 µg/mL) | 0.8 |
| CCCCN1C(=O)[C@@H](Cc2ccccc2)NC(=O)[C@H](CC(C)C)NC(=O)[C@H](CCCN)NC(=O)[C@H]([C@@H](C)CC)NC(=O)C2=CC3=C4CCCC4=C4C=C(S[C@]4(C)[C@@]3(C)S2)C(=O)[C@H]2CCCN2C(=O)[C@H](CC(C)C)NC(=O)[C@H](CCCN)NC(=O)[C@H]([C@@H](C)CC)NC(=O)[C@@H]1CC(C)C | 186 (≈ 257 µg/mL) | 1 | 4.89 | 13 | 13 | 1 (≈ 1.38 µg/mL) | 0.1 |
| CC(C)C[C@@H]1NC(=O)[C@H](CCCN)NC(=O)[C@H](C(C)C)NC(=O)C2=CC3=C4CCCC4=C4C=C(S[C@]4(C)[C@@]3(C)S2)C(=O)[C@H]2CCCN2C(=O)[C@H](C)NC(=O)[C@H](CCCN)NC(=O)[C@H](C(C)C)NC(=O)[C@@H]2CCCN2C(=O)[C@@H](Cc2ccccc2)NC1=O | 207 (≈ 256 µg/mL) | 1.2 | 4.41 | 45 | 3.5 | 13 (≈ 16.1 µg/mL) | 0.2 |
| Cc1sc2cc1C1=C(CCC1)c1cc(sc1C)C(=O)[C@H]1CCCN1C(=O)[C@H]([C@H](O)C(C)C)NC(=O)[C@H](CCCN)NC(=O)[C@H](C(C)C)NC(=O)[C@@H]1CCCN1C(=O)[C@@H](Cc1ccccc1)NC(=O)[C@H](C(C)C)NC(=O)[C@H](CCCN)NC(=O)[C@H](C(C)C)NC2=O | 100 (≈ 128 µg/mL) | 1.3 | 4.51 | 39 | 25 | 2 (≈ 2.57 µg/mL) | 0.4 |
| Cc1sc2cc1C1=C(CCC1)c1cc(sc1C)C(=O)[C@H]1CCCN1C(=O)[C@H](CC(C)C)NC(=O)[C@H](CCCNC(=N)N)NC(=O)[C@H](C(C)C)NC(=O)[C@@H]1CCCN1C(=O)[C@@H](Cc1ccccc1)NC(=O)[C@H](CC(C)C)NC(=O)[C@H](CCCNC(=N)N)NC(=O)[C@H](C(C)C)NC2=O | 35 (≈ 47.8 µg/mL) | 0.5 | 5.40 | 2 | 0.7 | 3 (≈ 4.09 µg/mL) | 0.1 |
| Cc1sc2cc1C1=C(CCC1)c1cc(sc1C)C(=O)[C@H]1CCCN1C(=O)[C@H](CCCCN)NC(=O)[C@H](C13CC4CC(CC(C4)C1)C3)NC(=O)[C@H](CCCN)NC(=O)[C@@H]1CCCN1C(=O)[C@@H](Cc1ccccc1)NC(=O)[C@H](CCCN)NC(=O)[C@H](C13CC4CC(CC(C4)C1)C3)NC(=O)[C@H](CCCN)NC2=O | 16 (≈ 23.7 µg/mL) | 0.1 | 4.96 | 1 | 0.3 | 3 (≈ 4.44 µg/mL) | 0.1 |
| C[C@]12SC3=CC1=C1CCCC1=C1C=C(S[C@@]12C)C(=O)[C@H]1CCCN1C(=O)[C@H](CCCCN)NC(=O)[C@H](C12CC4CC(CC(C4)C1)C2)NC(=O)[C@H](CCCN)NC(=O)[C@@H]1CCCN1C(=O)[C@@H](Cc1ccccc1)NC(=O)[C@H](CCCN)NC(=O)[C@H](C12CC4CC(CC(C4)C1)C2)NC(=O)[C@H](CCCN)NC3=O | 8 (≈ 11.8 µg/mL) | 0.1 | 4.96 | 1 | 0.3 | 3 (≈ 4.44 µg/mL) | 0.1 |
| Cc1sc2cc1C1=C(CCC1)c1cc(sc1C)C(=O)[C@H]1CCCN1C(=O)[C@H](C(C)C)NC(=O)[C@H](CCCN)NC(=O)[C@H]([C@H](O)C(C)C)NC(=O)[C@@H]1CCCN1C(=O)[C@@H](Cc1ccccc1)NC(=O)[C@H](C(C)C)NC(=O)[C@H](CCCN)NC(=O)[C@H]([C@H](O)C(C)C)NC2=O | 98 (≈ 129 µg/mL) | 2.6 | 4.21 | 160 | 53.3 | 3 (≈ 3.94 µg/mL) | 1.6 |
| CC(C)C[C@@H]1NC(=O)C2=CC3=C4CCCC4=C4C=C(S[C@]4(C)[C@@]3(C)S2)C(=O)[C@H]2CCCN2C(=O)[C@H](C(C)C)NC(=O)[C@H](CCCCN)NC(=O)[C@H](CC(C)C)NC(=O)[C@H](CCCCN)NC(=O)[C@@H]2CCCN2C(=O)[C@@H](Cc2ccccc2)NC(=O)[C@H](CCCCN)NC(=O)[C@H](C(C)C)NC(=O)[C@H](CCCCN)NC1=O | 164 (≈ 257 µg/mL) | 1 | 4.09 | 82 | 8.2 | 10 (≈ 15.7 µg/mL) | 0.5 |
| Cc1sc2cc1C1=C(CCC1)c1cc(sc1C)C(=O)[C@H]1CCCN1C(=O)[C@H](C(C)C)NC(=O)[C@H](CCCN)N(C)C(=O)[C@H](C(C)C)NC(=O)[C@@H]1CCCN1C(=O)[C@@H](Cc1ccccc1)N(C)C(=O)[C@H](C(C)C)NC(=O)[C@H](CCCN)NC(=O)[C@H](C(C)C)NC2=O | 100 (≈ 128 µg/mL) | 2.4 | 4.60 | 59 | 29.5 | 2 (≈ 2.56 µg/mL) | 0.6 |
| Cc1sc2cc1C1=C(CCC1)c1cc(sc1C)C(=O)[C@H]1CCCN1C(=O)[C@H](C)NC(=O)[C@H](CCCN)NC(=O)[C@H](C(C)C)NC(=O)[C@@H]1CCCN1C(=O)[C@@H](Cc1ccccc1)NC(=O)[C@H](CC(C)C)NC(=O)[C@H](CCCN)NC(=O)[C@H](C)NC2=O | 106 (≈ 128 µg/mL) | 2.2 | 4.40 | 87 | 12.4 | 7 (≈ 8.47 µg/mL) | 0.8 |
| CC(C)C(=O)NCC[C@@H]1NC(=O)C2=CC3=C4CCCC4=C4C=C(S[C@]4(C)[C@@]3(C)S2)C(=O)[C@H]2CCCN2C(=O)[C@H](C(C)C)NC(=O)[C@H](CCCN)NC(=O)[C@H](C(C)C)NC(=O)[C@@H]2CCCN2C(=O)[C@@H](Cc2ccccc2)NC(=O)[C@H](C(C)C)NC(=O)[C@H](CCCN)NC1=O | 194 (≈ 257 µg/mL) | 2 | 3.71 | 387 | 8.1 | 48 (≈ 63.5 µg/mL) | 2 |
| Cc1sc2cc1C1=C(CCC1)c1cc(sc1C)C(=O)[C@H]1CCCN1C(=O)[C@H](CC(C)C)NC(=O)[C@H](CCCCN)NC(=O)[C@H](C(C)C)NC(=O)[C@H](CCCCN)NC(=O)[C@H](CC(C)C)NC(=O)[C@H](CCCCN)N(C)C(=O)[C@@H](Cc1ccccc1)NC(=O)[C@H](C(C)C)NC(=O)[C@H](CCCCN)NC(=O)[C@H](CC(C)C)NC(=O)[C@H](CCCCN)NC(=O)[C@H](C(C)C)NC2=O | 18 (≈ 32.8 µg/mL) | 0.5 | 5.70 | < 1 | 0.3 | 4 (≈ 7.29 µg/mL) | 0.1 |

Reference: ChEMBL document CHEMBL4257585, “Structure-Activity Relationships of Photoswitchable Diarylethene-Based β-Hairpin Peptides as Membranolytic Antimicrobial and Anticancer Agents” (J Med Chem, 2018)
